# Experimental data: ChEMBL document CHEMBL4513216, “Probing the Open Global Health Chemical Diversity Library for Multistage-Active Starting Points for Next-Generation Antimalarials” (ACS Infect Dis, 2020)
# Experiment: Toxicity liver stage against HepG2, at 10uM
# Type: cell-based
# Parameters: test concentration 10 uM, cell line HepG2-A16-CD81EGFP
# Details: human, HepG2-A16-CD81EGFP cells; read-out: INHIBITION
# Summary of the method: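 Uninfected HepG2-A16-CD81EGFP cells, 3 × 10^3 per well, 1536-well, plated on prespotted compound at 10 μM final, parasite-free screening media added to match infected plates; puromycin 10 μM positive, DMSO 0.5% negative; run in parallel with 48 h PbLuc assay at 37 °C, 5% CO2; viability by CellTiter-Glo luminescence, normalized to controls.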
row,Structure (SMILES),cytotoxicity at 10 µM
1,CN1CC[C@H](c2nnc(Cc3c[nH]c4ccccc34)o2)C1,4.84%
2,Cn1nc(-c2cccs2)cc1[C@H]1CN2CC[C@H]1C[C@@H]2CN,5.88%
3,Cn1ccc2ccc(C(=O)N3CCN(C(=O)OC(C)(C)C)CC3)cc21,18.1%
4,CCN1CCNC(=O)C12CCN(S(=O)(=O)c1ccc(OC)cc1)CC2,0.699%
5,COCCN1CCC2(CCN(C(=O)c3ccc(F)cc3)CC2)C1=O,2.85%
6,CS(=O)(=O)N1C[C@@H]2CCN(C(=O)c3ccco3)[C@@H]2C1,10%
7,COCc1cncc2c1CCN(Cc1cccnc1)C2,3.91%
8,c1cc(C[C@H]2[C@H](N3CCOCC3)CCN2Cc2ccoc2)ccn1,10.2%
9,CC(=O)N1CCOC2(CCCN(Cc3ccc(N(C)C)cc3)C2)C1 (stereo not drawn),0.603%
10,O=C(c1ccoc1)N1CCc2c(COCc3ccncc3)cncc2C1,8.1%
11,Cc1nc(NC2CCN(S(=O)(=O)c3ccccc3)CC2)[nH]c(=O)c1C,-3.45%
12,CCOc1cc([C@@H]2N[C@H](c3nccs3)Cc3ccsc32)ccc1OC,7.94%
13,COC(=O)c1cccc(C2CNCCN2C(C)=O)c1 (stereo not drawn),3.31%
14,CS(=O)(=O)c1cc(Cl)cnc1C1CCN(C(=O)C2CCOCC2)CC1,4.07%
15,CN(C)c1ncc2c(O)nc(C3CCCNC3)cc2n1 (stereo not drawn),8.62%
16,CNc1nc(C2CCCN(C(=O)C3CCCCC3)C2)nc2c1CNCC2 (stereo not drawn),-1.85%
17,Nc1nccnc1CC1CCCN(Cc2c[nH]c3ccccc23)C1 (stereo not drawn),2.81%
18,Cc1cc(CCC(=O)N2CCCC2)nc(C2CCCN2)n1 (stereo not drawn),5.91%
19,CCc1cc(C(=O)N2CCCC(c3[nH]ncc3S(C)(=O)=O)C2)no1 (stereo not drawn),-0.335%
20,CCc1nccn1-c1cccc(C2CCCN(C3CCCCC3)C2)n1 (stereo not drawn),-5.08%
21,Cc1c[nH]nc1C1CCCCN1C(=O)CC1(O)CCCCC1 (stereo not drawn),-2.92%
22,CC1CCCN(CC(=O)N2CCC(c3ncc4c(n3)CCNC4)CC2)C1 (stereo not drawn),7.62%
23,CNC(=O)CCOC(=O)c1cccc(-n2ccc(C(F)(F)F)n2)c1,-41.9%
24,CN1CCC(N2CCOC3(CCCC3)C2)C1=O (stereo not drawn),-6.52%
25,O=C(N1CCOCC1)N1CCN(c2ccncc2Cl)CC1,-4.79%
26,CC(CNC(=O)c1ccc(Cl)cc1F)N1CCN(C)CC1 (stereo not drawn),-8.56%

row,Structure (SMILES),cytotoxicity at 10 µM
1,CC(=O)c1cccc(NC(=O)N(CCO)C2CCc3ccccc32)c1 (stereo not drawn),-3.01%
2,Cc1nc(-c2ccsc2)ccc1C(=O)N1CCn2c(C)nnc2C1,-7.83%
3,CC(C)c1nc(CNC2CCN(S(C)(=O)=O)CC2)cs1,-1.53%
4,CCc1nc(C2CCCN2c2ncc(C(N)=O)cc2Cl)no1 (stereo not drawn),-3.99%
5,O=C(NCC1CC1)[C@@H]1CC[C@@H]2[C@@H](CCN2CCOCc2ccccc2)O1,-112%
6,CN1CCN(Cc2cn3c(n2)CN(Cc2ccccn2)CC3)CC1,-117%
7,Cc1ccc(CN2CCC3(CCCN(S(C)(=O)=O)C3)C2)o1 (stereo not drawn),-104%
8,Cc1nc(COC[C@@H]2CC[C@H]3[C@H](CCN3S(C)(=O)=O)O2)cs1,5.22%
9,Cc1cc(CN2CC[C@H]3C[C@H](c4nccs4)O[C@@H]3C2)no1,3.22%
10,CCC1=N[C@@]2(CC[C@@H]3CN(C(=O)NCc4ccccc4)C[C@@H]32)C(=O)N1C,1.05%
11,CCOc1ccc(-c2ccnc(C)n2)cc1C(=O)O,5.59%
12,CC(CCN1CCC(n2cc(CCO)nn2)CC1)c1ccccc1 (stereo not drawn),3.23%
13,COc1ccccc1-c1ncc(CN2CCC3(CCNCC3)CC2)cn1,-1.49%
14,COCCC1CN(c2nc(-c3ccccc3)nc3c2CCNC3)CCO1 (stereo not drawn),-2.98%
15,Cc1nccc(NCc2cc3n(n2)CCCN(S(C)(=O)=O)C3)n1,2.35%
16,C/C=C(\C)CN1C[C@H](NC(=O)c2cc[nH]c2C)[C@@H](C2CC2)C1,4.96%
17,Cc1cc(F)cc(CN2CCCn3nc(CNS(C)(=O)=O)cc3C2)c1,-3.85%
18,COCC1CCN(S(=O)(=O)N2C[C@@H](C)[C@@](C)(O)C2)CC1,3.45%
19,CC[C@H](C)Cn1nc(C2CCNCC2)n(Cc2ccccc2)c1=O,-5.82%
20,CCCN(Cc1cccc(OCCO)c1)Cc1ccccc1OC,5.15%
21,CCN(CCO)C(=O)c1cc(Cn2c(C)nc3ccccc32)[nH]n1,8.51%
22,CNC(=O)[C@@H]1C[C@@H](n2cc(-c3ccc(CN4CC=CC4)cc3)nn2)CN1,3.76%
23,Cc1noc(C)c1CN(C)C(=O)c1ccc(O)nc1,-9.71%
24,CC(NC(=O)NCc1ccccc1F)(C(=O)O)c1ccco1 (stereo not drawn),-5.64%
25,Cc1cccc(OCCN2CCC(c3ccnn3CCO)CC2)c1,-4.87%
26,O=C(c1cc[nH]n1)N1CCCC(c2cc(C(F)(F)F)[nH]n2)C1 (stereo not drawn),-6.97%

row,Structure (SMILES),cytotoxicity at 10 µM
1,Cc1cc(F)ccc1NS(=O)(=O)c1cc2c(c(C(=O)O)c1)OCCO2,-6.56%
2,Cn1ccnc1CN1CCCN(C(=O)c2ccc3[nH]nnc3c2)CC1,-8.53%
3,CCCN1CCC(CNC(=O)C2(c3cc(C)cc(C)c3)CCC2)C1 (stereo not drawn),-0.185%
4,O=C(C1CCN(Cc2nc(-c3ccco3)no2)CC1)N1CCCC1,-3.4%
5,Cc1noc(C2CCN(C(=O)Nc3ccc(N(C)C)nc3)CC2)n1,-3.45%
6,CCn1c(CN2CCN(CCO)CC2)nc2c(F)cccc21,-8.83%
7,O=C(c1ccnc(-n2ccnc2)c1)N1CCCC(n2ccnc2)C1 (stereo not drawn),0.956%
8,COCCCN(CCOC)Cc1nc2c(cnn2C)c(=O)[nH]1,-5.72%
9,Cc1nn(C)c(Cl)c1C1CCCN1C(=O)c1ccc[nH]1 (stereo not drawn),-8.57%
10,Cc1nccn1C1CCCN(C(=O)c2ccc(N3CCCC3)nn2)C1 (stereo not drawn),-11.2%
11,Cc1ncc2c(n1)CN(CC(=O)Nc1ccncc1)CC2,-8.7%
12,Cn1ncc2c(=O)[nH]c(CN3CCCC3CC3CCCCC3)nc21 (stereo not drawn),-2.41%
13,CCOCC(O)CN1CCN(C(=O)CC(C)C)CC1 (stereo not drawn),-6.98%
14,Cc1cnn(CCC(=O)N2CCCC(c3cc(C(N)=O)[nH]n3)C2)c1 (stereo not drawn),-7.32%
15,CC(=O)N1CCC(N2CCC(c3nc(C)cc(C)n3)C2)CC1 (stereo not drawn),-7.87%
16,COc1ccccc1CN1CC[C@]2(C[C@@H](OCC(=O)N(C)C)CO2)C1,-112%
17,c1ncc(-c2ccc(C3CNCCO3)nc2)cn1 (stereo not drawn),-5.33%
18,Cc1ncsc1CN1C[C@H](C(=O)NCC2CC2)[C@@H]2CCO[C@@H]2C1,-3.17%
19,CN1CCN([C@@H]2CCN(C3CCOC3)[C@H]2Cc2cnn(C)c2)CC1 (stereo partly drawn),6.28%
20,O=C(Nc1cnccn1)[C@@H]1COC[C@H]2CN(C3CCC3)C[C@H]21,14.7%
21,O=S(=O)(NC[C@]12COC[C@H]1CN(CCc1ccccc1)C2)C1CC1,12.7%
22,CO[C@H]1CCN(c2nnc(C)s2)C[C@@H]1Cc1cccc(C)c1,16.6%
23,O=C1COC2(CCN(Cc3ccsc3)CC2)CN1,-3.46%
24,CN(C)C[C@H]1OC[C@@H]2CN(C(=O)NCc3cccc(F)c3)CC[C@@H]21,-2.12%
25,CN1CCN(c2ncnc3c2CCN(c2ncc(F)cn2)CC3)CC1,7.61%
26,O=C(NCCc1cccs1)[C@]12COC[C@H]1CN(Cc1ccccn1)C2,-105%
